Published values of several laboratories.
Lines come from different studies, so protocols differ.
Target: Vascular endothelial growth factor receptor 2 (KDR, Homo sapiens, UniProt P35968)

Cc1cc(Nc2cc(CN3CCOCC3)c3nc(C)c(Cc4ccc(Cl)cc4F)n3n2)n[nH]1 — IC50 (enzyme activity, inhibitor, TR-FRET): 0.109 µM
C=CC(=O)Nc1cccc(CN2C(=O)N(c3c(Cl)c(OC)cc(OC)c3Cl)Cc3cnc(NCCCCN(CC)CC)nc32)c1 — Kd (binding, competition with immobilised ligand): 0.21 µM
Cc1ccc(C(=O)Nc2ccc(Oc3cc4cnn(C)c4cc3-c3cn[nH]c3)c(F)c2)c(=O)n1-c1ccc(F)cc1 — IC50 (phosphorylation in cells, inhibitor, AlphaScreen): 0.347 µM
CC(C)(C)n1nc(-c2ccc3nc(OC4CC4)ccc3c2)c(C(N)=O)c1N — IC50 (cell-free assay): 0.45 µM
CNC(=O)c1cc2c(Oc3ccc(NC(=O)C4(C(=O)Nc5ccc(F)cc5)CC4)cc3)ccnc2cc1OC — IC50 (enzyme activity, inhibitor, radiometric): 0.006 µM
CC(C)(C)n1nc(-c2cnc3cc(OC4CC4)ccc3c2)c(C(N)=O)c1N — IC50 (cell-free assay): 1.09 µM
Cc1cc(Nc2cc3ncccc3c(N[C@@H]3C[C@H]4CC[C@@H](C3)N4CCC#N)n2)n[nH]1 — Kd (binding, competition with immobilised ligand): 0.62 µM
CN1CCN(c2ccc(Nc3ncc4cc(C#N)c(=O)n(C5CCCC5)c4n3)cc2)CC1 — IC50 (enzyme activity, inhibitor): 0.0568 µM
